Hits are enriched below; roughly 2.2% of the tested compounds scored in any of these assays.
UBC13 inh: human UBC13 polyubiquitination inhibition | 0.47% of 330,000 active | UBC13 polyubiquitin chain formation, TR-FRET | inhibition, % at 20 µM | AID 485273 | P61088; in the data active = inhibition above about 45%, passing the limit was not always enough; inconclusive = no clear call, values can overlap the other calls
GSTO1 inh: GSTO1 inhibition, counter-screen for RBBP9 inhibitors; P78417; recombinant GSTO1, activity-based probe fluorescence polarization; inhibition, % at 5.96 µM; 1.1% of 300,000 active; AID 1974;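 active = inhibition above the campaign mean inhibition plus 3 SD, cut at about 35% in these data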
Rin1 Abl inh: inhibitors of human Rin1-Abl protein interaction; inhibition, % at 7.35 µM; TR-FRET Rin1/Abl binding, biochemical; AID 588664; P00519+Q13671; 0.4% of 360,000 active; in the data active = inhibition above about 5%, passing the limit was not always enough
Apaf-1 inh: blocks human Apaf-1 apoptosome activity; reconstituted apoptosome caspase-3 activity, DEVD-Rh110 fluorescence; AID 489030; inhibition, % at 20 µM; 0.71% of 330,000 active; active = inhibition of at least 40% at 20 µM
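detection = Rh110 fluorescence intensity | test system = biochemical Apaf-1 apoptosome reconstitution | also added = cytochrome c and DEVD-Rh110 substrate | schedule = 30 min plus 50 min, RT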
UBC9 SUMO inh: inhibitors of human SUMOylation (UBC9); P63279; HTRF SUMOylation assay, SAE1/SAE2 + UBC9, in vitro; inhibition, % at 35 µM; 0.36% of 290,000 active; in the data active = inhibition above about 50%, passing the limit was not always enough; inconclusive = no clear call, values can overlap the other calls
PAD4 FP inh: PAD4 (human) enzyme inhibition; inhibition, % at 6.36 µM; 0.41% of 330,000 active; Q9UM07; recombinant PAD4, RCA probe fluorescence polarization;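 active = percent inhibition above a cutoff equal to the mean of all tested compounds plus 3 SD, cut at about 15% in these data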
Of the large screens only hits and unclear results are named; the others gave an inactive call.

CC1(C)Cc2c(sc(NC(=O)Nc3ccccc3)c2C(N)=O)CO1	none
O=C(COc1ccc2c3c(c(=O)oc2c1)CCCC3)NCCCN1CCOCC1	none
O=c1cc2oc3cc(O)c(O)cc3c(-c3ccccc3O)c-2cc1O	Rin1 Abl inh 67.2, UBC9 SUMO inh 85.3 (no result: UBC13 inh, GSTO1 inh, Apaf-1 inh, PAD4 FP inh)
O=C1Nc2cc(C(=O)NCCCN3CCOCC3)ccc2S/C1=C/c1ccccc1F	none
NS(=O)(=O)c1ccc(NC(=O)COC(=O)c2ccc([N+](=O)[O-])s2)cc1	GSTO1 inh 43.9
O=C(COC(=O)Cc1c(Cl)cccc1Cl)Nc1ccccc1-c1ccccc1	none
CCCNC(=O)C1(C)CCCN(C(=O)c2cc(F)ccc2C)C1 (centres undefined)	none (no result: UBC13 inh, GSTO1 inh, Apaf-1 inh, UBC9 SUMO inh, PAD4 FP inh)
O=C(c1ccc2c(c1)[nH]c(=S)n1c3ccccc3nc21)N1CCN(c2ncccn2)CC1	UBC13 inh inconclusive, UBC9 SUMO inh 61
CN(Cc1cccc(F)c1)C(=O)c1cccc(S(=O)(=O)N2CCN(Cc3ccccc3)CC2)c1	none
CN(C)C1(CNC(=O)C2CCN(S(=O)(=O)c3cc(Cl)ccc3Cl)CC2)CCCCC1	none
CCOC(=O)C1(C)CCN1C(=O)c1ccc(C(=O)OC)cc1 (centres undefined)	none (no result: UBC13 inh, GSTO1 inh, Apaf-1 inh, UBC9 SUMO inh, PAD4 FP inh)
CCC(=O)N1CCc2cc(S(=O)(=O)NCCC(=O)NC3CCCCCC3)ccc21	none
O=C(COC(=O)CCCOc1ccc(Cl)cc1Cl)Nc1cccc(Cl)c1	none
Cc1ccc(NC(=O)CN2C(=O)S/C(=C\c3cc(Cl)c(OCC(=O)O)c(Cl)c3)C2=O)cc1	none (no result: UBC9 SUMO inh)
O=C(CSc1nnc(-c2ccccn2)n1Cc1ccco1)c1ccc(Cl)cc1	GSTO1 inh 35
Cc1ccccc1Nc1nc(-c2sc(NC(=O)c3ccccc3)nc2C)cs1	UBC13 inh 92.9 (no result: Rin1 Abl inh)
CC1=CC(C)(C)n2c(O)c(N=NC(N)=S)c3c(C)c(C)cc1c32	none
CCC(C)n1c(=O)c(C(=O)Nc2ccccc2S(N)(=O)=O)c(O)c2ccccc21 (centres undefined)	none
O=C(/C=C/c1ccco1)NC(=S)Nc1ccc(N2CCCC2)cc1	GSTO1 inh 50, UBC9 SUMO inh 60
O=C(Nc1nnc(-c2ccccc2SCc2ccccc2F)s1)Nc1ccccc1F	UBC9 SUMO inh 52
COc1ccc2[nH]c(=O)c(CNc3ccccc3C)cc2c1	none
CCOC(=O)Cn1c2ccccc2c2nc3ccccc3nc21	UBC9 SUMO inh 94.0
Cc1cccc(C(=O)NCCC(=O)Nc2ccc(C#N)cc2)c1	none
CC(=O)c1cccc(N2Cc3ccccc3C2=NC(=O)CCl)c1	GSTO1 inh 78
Cc1c(NC(=O)CCN2C(=O)c3ccccc3C2=O)c(=O)n(-c2ccccc2)n1C	none
Nc1c(C(=O)Nc2ccc(F)cc2)sc2nc(-c3ccco3)ccc12	UBC9 SUMO inh 74
CNC(C)C(=O)NC(C(=O)NC(C)C(=O)NNc1ccccc1)C(C)C (centres undefined)	none (no result: UBC13 inh, GSTO1 inh, Apaf-1 inh, UBC9 SUMO inh, PAD4 FP inh)
Cc1ccc(C(=O)CSc2nnc(COc3ccccc3)o2)cc1	GSTO1 inh 37
CSc1ncccc1C(=O)OCC(=O)N(C)c1c(N)n(Cc2ccccc2)c(=O)[nH]c1=O	none (no result: UBC9 SUMO inh)
COc1cccc(CN(CCC(=O)O)Cc2cccc(OC)c2)c1	none (no result: UBC13 inh, GSTO1 inh, Apaf-1 inh, UBC9 SUMO inh, PAD4 FP inh)
COc1ccc(NC(=O)N(C)C[C@H]2Oc3ncc(Br)cc3C(=O)N([C@H](C)CO)C[C@@H]2C)cc1	none (no result: UBC13 inh, GSTO1 inh, Apaf-1 inh, UBC9 SUMO inh, PAD4 FP inh)
CN(C)c1cccc2c(S(=O)(=O)N3CCCC3)cccc12	UBC9 SUMO inh 51.3
Cc1c(C(=O)O)cccc1-c1ccc(/C=C2\SC(=O)NC2=O)o1	GSTO1 inh 35.3
COC(=O)c1c(NC(=O)c2ccccc2)sc2c1CC(C)(C)OC2	none
O=C(NCC(F)(F)F)c1ccc(S(=O)(=O)Nc2ccccc2N2CCCC2)cc1	Apaf-1 inh 54 (no result: GSTO1 inh, UBC9 SUMO inh)
Cc1c(C(=O)NCc2cccc(C(F)(F)F)c2)sc(=O)n1Cc1ccc(S(=O)(=O)N(C)C)cc1	none (no result: UBC13 inh, GSTO1 inh, Apaf-1 inh, UBC9 SUMO inh, PAD4 FP inh)
CC1CCCCC1NC(=O)CCS(=O)(=O)c1ccc(Cl)cc1 (centres undefined)	none (no result: GSTO1 inh, UBC9 SUMO inh)
Cc1c2cnn(CC(=O)Nc3c(F)c(F)cc(F)c3F)c(=O)c2c(C)n1Cc1ccccc1F	UBC9 SUMO inh 62.0
CS(=O)(=O)Nc1cccc(-c2cc(NC=O)c3ncc(-c4ccc(F)cc4)n3c2)c1	none (no result: UBC13 inh, GSTO1 inh, Apaf-1 inh, UBC9 SUMO inh, PAD4 FP inh)
CC(=O)Nc1ccc(NC(=O)CSc2nnnn2-c2ccc(F)cc2)cc1	none
CC1Cc2nc(SCC(=O)N3CCCCC3)n(C)c(=O)c2S1 (centres undefined)	none (no result: UBC13 inh, GSTO1 inh, Apaf-1 inh, UBC9 SUMO inh, PAD4 FP inh)
Cc1ccc(-c2csc3nc4c5ccccc5c(NCCCN5CCOCC5)nn4c(=O)c23)cc1	UBC13 inh 55.5 (no result: Rin1 Abl inh)
NNC(=O)c1oc2nc(-c3ccco3)cc(-c3ccco3)c2c1N	GSTO1 inh 52.1
CCCCC(CC)C(=O)Oc1ccc(O)c(C(C)(C)C)c1 (centres undefined)	Rin1 Abl inh 9.2
Cc1ccc(NC(=O)COC(=O)c2cccc(S(=O)(=O)N3CCCCCC3)c2)cc1	none (no result: UBC13 inh, GSTO1 inh, Apaf-1 inh, UBC9 SUMO inh, PAD4 FP inh)
O=C(N/N=C/c1cc(Cl)c(O)c(Cl)c1)c1cc2c(ccc3ccccc32)o1	GSTO1 inh 37
Oc1cccc(/C=N/N2CCCCC2)c1O	none
Cc1ccc(NC(=O)CN2C(=O)S/C(=C\c3cccn3-c3cccc(C(=O)O)c3)C2=O)c(C)c1	UBC9 SUMO inh 83
CN(c1ccccc1)S(=O)(=O)c1ccc(NC(=O)c2nc(S(C)(=O)=O)ncc2Cl)cc1	none
COc1cccc(-c2cnc(C(O)c3ccc(C)cc3C)[nH]2)c1 (centres undefined)	none (no result: UBC13 inh, GSTO1 inh, Apaf-1 inh, UBC9 SUMO inh, PAD4 FP inh)
CCCc1cc(C(=O)Nc2cccc(C(C)=O)c2)no1	GSTO1 inh 36
CC(=O)c1sc2nc(-c3ccco3)ccc2c1N	GSTO1 inh 39, UBC9 SUMO inh 70
O=C(C(=O)N1CCN(c2ccccc2)CC1)c1cn(CC(=O)N2CCCCCC2)c2ccccc12	none
COc1ccc(N(CC(=O)NCCSc2ccc(C)cc2)S(=O)(=O)c2ccccc2)c(OC)c1	none
Cc1ccc(-c2[nH]c(-c3ccc(C(=O)O)cc3)nc2-c2ccccc2)cc1	UBC9 SUMO inh 58
Cc1ccc(NC(=O)CN2C(=O)S/C(=C\c3cccn3-c3cccc(C(=O)O)c3)C2=O)cc1C	UBC9 SUMO inh 64
CC(C)[C@H](NC(=O)c1ccccc1)C(=O)OCC(=O)c1ccc(S(=O)(=O)N2CCCCC2)cc1	GSTO1 inh 37 (no result: UBC9 SUMO inh)
O=C1/C(=C\c2cc(Br)cc(Br)c2O)SC(=S)N1Cc1ccccc1	UBC9 SUMO inh 58.6
Nc1c(C(=O)Nc2ccc(Br)cc2)sc2nc(-c3ccco3)ccc12	UBC9 SUMO inh 72
O=c1cc(-c2ccccc2)nc2c(-c3ccccc3)c(C(F)(F)F)[nH]n12	UBC9 SUMO inh 50.6
Cc1cccc(C)c1NC(=O)C(C)NCc1cccs1 (centres undefined)	none (no result: UBC13 inh, GSTO1 inh, Apaf-1 inh, UBC9 SUMO inh, PAD4 FP inh)
CC1=C(C#N)C(=O)N(C2CCS(=O)(=O)C2)C(=O)/C1=C\c1ccc(C)o1 (centres undefined)	GSTO1 inh 35.8, UBC9 SUMO inh 61.2 (no result: Rin1 Abl inh)
CCOc1ccc(/C=N/NC(=O)Cc2csc(Nc3cccc(C(F)(F)F)c3)n2)c(OCC)c1	none
CCOC(=O)C1CCCN(S(=O)(=O)c2ccc3c4c2CC(=O)N4CC(C)S3)C1 (centres undefined)	none

From PubChem BioAssay
